Reference: ChEMBL document CHEMBL4673306, “Exploration of nitrogen heterocycle scaffolds for the development of potent human neutrophil elastase inhibitors” (Bioorg Med Chem, 2021)

Legend:
[1] = molecular target: T1, Neutrophil elastase (Homo sapiens, UniProt P08246); experiment: Inhibition of human neutrophil elastase using N-methylsuccinyl-Ala-Ala-Pro-Val-7-amino-4-methylcoumarin as substrate measured for every 30 sec for 10 mins by fluorescence based assay
T1 sequence (P08246 whole entry): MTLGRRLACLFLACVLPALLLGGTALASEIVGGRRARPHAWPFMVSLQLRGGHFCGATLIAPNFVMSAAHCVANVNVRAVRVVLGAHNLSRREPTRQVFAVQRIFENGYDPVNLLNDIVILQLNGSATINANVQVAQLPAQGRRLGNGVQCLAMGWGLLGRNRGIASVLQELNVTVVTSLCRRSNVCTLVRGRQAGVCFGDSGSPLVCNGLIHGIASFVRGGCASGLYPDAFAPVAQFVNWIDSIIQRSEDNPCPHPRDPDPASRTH

[2] = Stability of compound in PBS at pH 7.4 assessed as half life by spectrophotometry; assay type: physicochemical; details: buffer
How it was run: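 Spontaneous hydrolysis measured at 20 °C in 0.05 M phosphate buffer, pH 7.4, with compound at 20 μM. Absorbance was read at each compound's characteristic maximum over time until it stopped falling (A∞). k' was taken from the slope of log(At − A∞) versus time, and t1/2 = 0.693/k'.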

Which IC50 [1] does the source give for `COc1cccc(NC(=O)c2cnc3cc(C)nn3c2C)c1` here?
Its IC50 is “Not Active”.

Which t1/2 [2] does the source give for `Cc1cccc(C(=O)n2cc(C#N)c3cnccc32)c1` here?
Its t1/2 is 2.722 h.

For `CCOC(=O)c1nn(C(=O)C2CC2)c2ccncc12`, which IC50 ([1]; read-out: IC50) is on record?
Its IC50 is 69 nM.

And the t1/2 [2]?
The t1/2 was 7.28 h.

With `COc1cccc(CNC(=O)c2cnn3c(C)c(C(C)=O)cnc23)c1` as the compound, how does the IC50 [1] read?
The IC50 was “Not Active”.

With `N#Cc1nn(C(=O)C2CC2)c2ccncc12` as the compound, how does the IC50 ([1]; read-out: IC50) read?
Its IC50 is 79 nM.

What about the t1/2 [2] of the same compound?
Its t1/2 is 1.32 h.

With `COc1cccc(CNC(=O)c2cnc3cc(C)nn3c2C)c1` as the compound, how does the IC50 [1] read?
The IC50 was “Not Active”.

Which IC50 ([1]; read-out: IC50) does the source give for `N#Cc1cn(C(=O)C2CC2)c2cnccc12` here?
The IC50 was 183 nM.

With `Cc1cccc(C(=O)n2nc(C#N)c3cccnc32)c1` as the compound, how does the IC50 ([1]; read-out: IC50) read?
The IC50 was 330 nM.

For `COc1cccc(CNC(=O)c2cnc3c(Cl)c(C(C)(C)C)nn3c2C)c1`, which IC50 [1] is on record?
The IC50 was “Not Active”.

Which t1/2 [2] does the source give for `N#Cc1cn(C(=O)C2CC2)c2nccnc12` here?
The t1/2 was 1.677 h.

For `COc1cccc(NC(=O)c2cnc3cc(C(C)(C)C)nn3c2C)c1`, which IC50 [1] is on record?
The IC50 was “Not Active”.

With `N#Cc1nn(C(=O)C2CCCCC2)c2ncccc12` as the compound, how does the IC50 ([1]; read-out: IC50) read?
The IC50 was 1100 nM.

With `N#Cc1nn(Cc2ccccc2)c2ncccc12` as the compound, how does the IC50 [1] read?
Its IC50 is “Not Active”.

Which IC50 ([1]; read-out: IC50) does the source give for `Cc1cccc(C(=O)n2nc(C)c3cnccc32)c1` here?
Its IC50 is 760 nM.

Which results are given for `CCOC(=O)c1nn(C(=O)c2cccc(C)c2)c2ccncc12`?
IC50 ([1]; read-out: IC50): 16 nM; t1/2 [2]: 2.45 h

Which IC50 ([1]; read-out: IC50) does the source give for `O=C(C1CC1)n1ccc2nccnc21` here?
The IC50 was 7900 nM.

Which IC50 ([1]; read-out: IC50) does the source give for `O=C(C1CC1)n1nc([N+](=O)[O-])c2cccnc21` here?
The IC50 was 21 nM.

And the t1/2 [2]?
Its t1/2 is 1.56 h.

Which IC50 ([1]; read-out: IC50) does the source give for `O=C(C1CC1)n1nc(C(F)(F)F)c2cnccc21` here?
Its IC50 is 87 nM.

And the t1/2 [2]?
The t1/2 was 6.435 h.

With `Cc1cccc(C(=O)n2nc(C(F)(F)F)c3cnccc32)c1` as the compound, how does the IC50 ([1]; read-out: IC50) read?
Its IC50 is 33 nM.

And the t1/2 [2]?
The t1/2 was 1.777 h.

Which IC50 ([1]; read-out: IC50) does the source give for `N#Cc1nn(C(=O)C2CC2)c2ncccc12` here?
The IC50 was 34 nM.

Which IC50 ([1]; read-out: IC50) does the source give for `N#Cc1cn(C(=O)C2CC2)c2cccnc12` here?
Its IC50 is 23 nM.

And the t1/2 [2]?
The t1/2 was 4.472 h.

For `Cc1cccc(C(=O)n2nc(C(F)(F)F)c3cccnc32)c1`, which IC50 ([1]; read-out: IC50) is on record?
Its IC50 is 420 nM.

Which IC50 [1] does the source give for `COc1cccc(CNC(=O)c2cnc3cc(C(C)(C)C)nn3c2C)c1` here?
The IC50 was “Not Active”.

For `O=C(C1CC1)n1nc(C(F)(F)F)c2cccnc21`, which IC50 ([1]; read-out: IC50) is on record?
Its IC50 is 50 nM.

And the t1/2 [2]?
The t1/2 was 14.7 h.

Which t1/2 [2] does the source give for `Cc1cccc(C(=O)n2cc(C#N)c3ncccc32)c1` here?
Its t1/2 is 1.28 h.

Which results are given for `Cc1cccc(C(=O)n2nc(C#N)c3cnccc32)c1`?
IC50 ([1]; read-out: IC50): 10 nM; t1/2 [2]: 0.203 h

Which IC50 ([1]; read-out: IC50) does the source give for `Cc1ccc(C(=O)n2nc(C#N)c3cccnc32)cc1` here?
Its IC50 is 1500 nM.

For `Cc1cccc(C(=O)n2nc(C(=O)OC(C)C)c3cccnc32)c1`, which IC50 ([1]; read-out: IC50) is on record?
Its IC50 is 980 nM.

With `COc1cccc(NC(=O)c2cnn3c(C)c(C(C)=O)cnc23)c1` as the compound, how does the IC50 [1] read?
Its IC50 is “Not Active”.

Which IC50 ([1]; read-out: IC50) does the source give for `N#Cc1nn(C(=O)c2ccccc2)c2ncccc12` here?
The IC50 was 160 nM.

For `N#Cc1nn(C(=O)C2CCCC2)c2ncccc12`, which IC50 ([1]; read-out: IC50) is on record?
Its IC50 is 140 nM.

Which IC50 [1] does the source give for `COc1cccc(NC(=O)c2cnc3c(Cl)c(C(C)(C)C)nn3c2C)c1` here?
Its IC50 is “Not Active”.

For `Nc1nn(C(=O)C2CC2)c2ncccc12`, which IC50 ([1]; read-out: IC50) is on record?
Its IC50 is 9900 nM.

For `CCOC(=O)c1nn(C(=O)c2cccc(C)c2)c2ncccc12`, which IC50 ([1]; read-out: IC50) is on record?
Its IC50 is 2000 nM.
